Experimental data taken from ChEMBL document CHEMBL1765004 (2011).
Activity calls are given as the source filed them. No cut-off for these calls is given here.

Legend:
U-251 = test: Anticancer activity against human U251 cells; assay type: functional
Procedure, shortened: (§1)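 NCI-DTP 60 cell line screen; GI50 values supplied by NCI-DTP. HCT-116 GI50 for some entries determined instead by a separate group (Henry Ford Hospital). Compounds failing initial single-dose testing at 10 μM (<25% growth inhibition) were not taken to five-dose testing.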

HCT-116 [1] = test: Anticancer activity against human HCT116 cells; assay type: functional; procedure, shortened: as §1
NCI-H522 = test: Anticancer activity against human NCI-H522 cells; assay type: functional; procedure, shortened: as §1
DU-145 = test: Anticancer activity against human DU145 cells; assay type: functional; procedure, shortened: as §1
MDA-MB-231 = test: Anticancer activity against human MDA-MB-231 cells; assay type: functional; procedure, shortened: as §1
A498 = test: Anticancer activity against human A498 cells; assay type: functional; procedure, shortened: as §1
LOX IMVI = test: Anticancer activity against human LOXIMVI cells; assay type: functional; procedure, shortened: as §1
IGROV-1 = test: Anticancer activity against human IGROV1 cells; assay type: functional; procedure, shortened: as §1
HCT-116 [2] = test: Antimicrofilament activity in human HCT116 cells assessed as loss of microfilament at 0.01 uM by rhodamine-phalloidin staining; assay type: functional, cell-based
HCT-116 [3] = test: Antimicrofilament activity in human HCT116 cells assessed as loss of microfilament network at 0.5 uM by rhodamine-phalloidin staining; assay type: functional, cell-based
HCT-116 [4] = test: Antimicrofilament activity in human HCT116 cells assessed as additional loss of microfilament at 5 uM by rhodamine-phalloidin staining; assay type: functional, cell-based
HCT-116 [5] = test: Antimicrofilament activity in human HCT116 cells assessed as loss of microfilament at 0.1 uM by rhodamine-phalloidin staining; assay type: functional, cell-based
HCT-116 [6] = test: Antimicrofilament activity in human HCT116 cells assessed as loss of microfilament at 0.05 uM by rhodamine-phalloidin staining; assay type: functional, cell-based
HCT-116 [7] = test: Antimicrofilament activity in human HCT116 cells assessed as additional loss of microfilament at 1 uM by rhodamine-phalloidin staining; assay type: functional, cell-based
HCT-116 [8] = test: Antimicrofilament activity in human HCT116 cells assessed as total loss of microfilament network at 1 uM by rhodamine-phalloidin staining; assay type: functional, cell-based
HCT-116 [9] = test: Antimicrofilament activity in human HCT116 cells assessed as complete loss of microfilament network at 0.5 uM to 5 uM by rhodamine-phalloidin staining
HCT-116 [10] = test: Antimicrofilament activity in human HCT116 cells assessed as total loss of microfilament network at 5 uM by rhodamine-phalloidin staining; assay type: functional, cell-based
HCT-116 [11] = test: Antimicrofilament activity in human HCT116 cells assessed as total loss of microfilament network at 0.5 uM by rhodamine-phalloidin staining; assay type: functional, cell-based
HCT-116 [12] = test: Antimicrofilament activity in human HCT116 cells assessed as complete loss of microfilament network at GI50 concentration by rhodamine-phalloidin staining; assay type: functional, cell-based
HCT-116 [13] = test: Antimicrofilament activity in human HCT116 cells assessed as loss of microfilament at 5 uM by rhodamine-phalloidin staining; assay type: functional, cell-based
HCT-116 [14] = test: Antimicrofilament activity in human HCT116 cells assessed as loss of microfilament at 1 uM by rhodamine-phalloidin staining; assay type: functional, cell-based
HCT-116 [15] = test: Antimicrofilament activity in human HCT116 cells assessed as additional loss of microfilament network at 0.5 uM by rhodamine-phalloidin staining; assay type: functional, cell-based
HCT-116 [16] = test: Antimicrofilament activity in human HCT116 cells assessed as additional loss of microfilament at 0.1 uM by rhodamine-phalloidin staining; assay type: functional, cell-based
HCT-116 [17] = test: Anticancer activity against human HCT116 cells at 10 uM; assay type: functional

Compound | GI50 (U-251) [µM] | GI50 (HCT-116 [1]) | GI50 (NCI-H522) [µM] | GI50 (DU-145) [µM] | GI50 (MDA-MB-231) | GI50 (A498) [µM] | GI50 (LOX IMVI) [µM] | GI50 (IGROV-1) [µM] | Activity (HCT-116 [2]) | Activity (HCT-116 [3]) | Activity (HCT-116 [5]) | Activity (HCT-116 [6]) | Activity (HCT-116 [13]) | Activity (HCT-116 [14]) | other results
C/C1=C\[C@H](C)C[C@H](C)OC(=O)C[C@H](c2ccc(O)cc2)NC(=O)[C@@H](Cc2c(Br)[nH]c3ccccc23)NC(=O)[C@H](C)NC(=O)[C@@H](C)C1 [JASPLAKINOLIDE M] | 0.06 | 0.13 µM | 0.2 | 0.25 | 0.21 µM | 0.17 | 0.02 | 0.03 |  |  |  |  |  |  | 
COC(=O)C[C@@H](NC(=O)[C@@H](Cc1c(Br)[nH]c2ccccc12)N(C)C(=O)[C@H](C)NC(=O)[C@@H](C)C/C(C)=C/[C@H](C)C[C@H](C)O)c1ccc(O)cc1 |  | 0.27 µM |  |  |  |  |  |  | inactive | Active | inactive | inactive |  |  | Activity (HCT-116 [4]): Active; Activity (HCT-116 [7]): Active
C/C1=C\[C@H](C)C[C@H](C)OC(=O)C[C@H](c2ccc(O)cc2)NC(=O)[C@@H](Cc2c(Br)[nH]c3cc(Br)ccc23)N(C)C(=O)[C@H](C)NC(=O)[C@@H](C)C1 [JASPLAKINOLIDE R1] | 0.03 | 0.06 µM | 0.003 | 0.31 | 0.09 µM | 0.04 | 0.04 | 0.03 | inactive |  | inactive | inactive |  |  | Activity (HCT-116 [8]): Active; Activity (HCT-116 [9]): Active; Activity (HCT-116 [10]): Active; Activity (HCT-116 [11]): Active
C/C1=C\[C@H](C)C[C@H](C)OC(=O)C[C@H](c2ccc(O)cc2)NC(=O)[C@@H](Cc2c[nH]c3ccccc23)N(C)C(=O)[C@H](C)NC(=O)[C@@H](C)C1 [JASPLAKINOLIDE Q] | 0.03 | 0.05 µM | 0.16 | 0.1 | 0.07 µM | 0.08 | 0.02 | 0.01 |  |  |  |  |  |  | 
CC[C@@H]1NC(=O)[C@@H](C)C/C(C)=C/[C@H](C)C[C@H](C)OC(=O)C[C@H](c2ccc(O)cc2)NC(=O)[C@@H](Cc2c(Br)[nH]c3ccccc23)N(C)C1=O [JASPLAKINOLIDE D] | 0.01 | 0.02 µM | 0.03 | 0.02 | 0.02 µM | 0.002 | 0.003 | 0.008 |  |  |  |  |  |  | 
CCOC(=O)C[C@@H](NC(=O)[C@@H](Cc1c(Br)[nH]c2ccccc12)N(C)C(=O)[C@H](C)NC(=O)[C@@H](C)C/C(C)=C/[C@H](C)C[C@H](C)O)c1ccc(O)cc1 | 0.05 | 0.28 µM | 0.04 | 3.72 | 0.74 µM | 0.44 | 0.16 | 0.17 | inactive | Active | inactive | inactive |  |  | Activity (HCT-116 [4]): Active; Activity (HCT-116 [12]): Active; Activity (HCT-116 [7]): Active
C/C(=C\[C@H](C)C[C@H](C)O)C[C@H](C)C(=O)N[C@@H](C)C(=O)N(C)[C@H](Cc1c(Br)[nH]c2ccccc12)C(=O)N[C@H](CC(=O)O)c1ccc(O)cc1 [JASPLAKINOLIDE Z1] | 0.6 | 13.7 µM | 0.12 | 18.8 | 2.5 µM |  | 0.28 | 1.76 | inactive | Active | inactive | inactive | inactive | inactive | 
C=C1C[C@H](C)C(=O)N[C@@H](C)C(=O)N(C)[C@H](Cc2c(Br)[nH]c3ccccc23)C(=O)N[C@@H](c2ccc(O)cc2)CC(=O)O[C@@H](C)C[C@@H](C)C1=O [JASPLAKINOLIDE B] |  | 0.14 µM |  |  | 0.04 µM |  |  |  | inactive |  | Active | inactive |  |  | Activity (HCT-116 [4]): Active; Activity (HCT-116 [15]): Active; Activity (HCT-116 [12]): Active; Activity (HCT-116 [7]): Active
C/C(=C\[C@H](C)C[C@H](C)O)C[C@H](C)C(=O)N[C@@H](C)C(=O)N(C)[C@H](Cc1c(Br)[nH]c2ccccc12)C(N)=O |  | 11.1 µM |  |  | 22.3 µM |  |  |  | inactive | Active | inactive | inactive | inactive | inactive | 
C/C1=C\[C@H](C)C[C@H](C)OC(=O)C[C@H](c2ccc(O)cc2)NC(=O)[C@@H](Cc2c(Br)[nH]c3ccccc23)N(C)C(=O)[C@H](C)NC(=O)CC1 [JASPLAKINOLIDE F] | 0.05 | 0.11 µM | 0.61 | 0.29 | 0.26 µM | 0.21 | 0.03 | 0.02 |  |  |  |  |  |  | 
C/C1=C\[C@H](C)C[C@H](C)OC(=O)C[C@H](c2ccc(O)c(O)c2)NC(=O)[C@@H](Cc2c(Br)[nH]c3ccccc23)N(C)C(=O)[C@H](C)NC(=O)[C@@H](C)C1 | 0.04 | 0.07 µM | 0.06 | 0.08 | 0.09 µM | 0.01 | 0.007 | 0.03 | inactive |  |  | Active |  |  | Activity (HCT-116 [16]): Active; Activity (HCT-116 [8]): Active; Activity (HCT-116 [9]): Active; Activity (HCT-116 [10]): Active; Activity (HCT-116 [11]): Active
C/C1=C\[C@H](C)C[C@H](C)OC(=O)/C=C(/c2ccc(O)c(O)c2)NC(=O)[C@@H](Cc2c(Br)[nH]c3ccccc23)N(C)C(=O)[C@H](C)NC(=O)[C@@H](C)C1 |  | 3.84 µM |  |  | 2.32 µM |  |  |  | inactive | Active | inactive | inactive | inactive | inactive | 
C/C(=C\[C@H](C)C[C@H](C)OC(=O)CC(=O)c1ccc(O)c(O)c1)C[C@H](C)C(=O)N[C@@H](C)C(=O)N(C)[C@H](Cc1c(Br)[nH]c2ccccc12)C(N)=O |  | inactive |  |  | inactive |  |  |  | inactive |  | inactive | inactive | inactive | inactive | inhibition at 10 µM (HCT-116 [17]): < 25%
